In general, MIC90 refers to the lowest concentration that inhibits either 90% of growth or 90% of the strains tested, depending on the study. Read a high MIC90 as weaker potency. One may read the IC50 as the midpoint of a concentration-inhibition curve. The term AUC denotes concentration integrated over time. Read a high AUC as more exposure. For orientation: Cmax means the highest concentration seen after dosing. A word on the half-life: it is the time in which the quantity being followed falls by half. Low values mean rapid decline, high ones slow decline. As usually defined, the solubility (kinetic) is solubility judged after dilution from a stock solution rather than from solid. The MIC80 is the lowest concentration that inhibits either 80% of growth or 80% of the strains tested, depending on the study.

Experimental findings from ChEMBL document CHEMBL4257587 (J Med Chem, 2018) are described below.

Values after ≈ are worked out from the molar mass of the structure shown.

Series [1] in a line: Cardiotoxicity in New Zealand white perfused rabbit heart left ventricular wedge assessed as prolongation of QT interval at 10 uM by electrophysiology assay. It is filed as toxicity, tissue-based, Oryctolagus cuniculus, Heart left ventricle.
The nature of series [2]: Cardiotoxicity in New Zealand white perfused rabbit heart left ventricular wedge assessed as prolongation of Tp-e interval time at 10 uM by electrophysiology assay relative to control. It is filed as toxicity, tissue-based, Oryctolagus cuniculus, Heart left ventricle.
Series [3] can be described thus: Cardiotoxicity in New Zealand white perfused rabbit heart left ventricular wedge assessed as drug concentration causing prolongation of Tp-e interval time by electrophysiology assay. The format is toxicity, tissue-based, Oryctolagus cuniculus, Heart left ventricle.
Series [4] relates to Mycobacterium tuberculosis. The experiment in a line: Antimycobacterial activity against Mycobacterium tuberculosis H37Rv ATCC 25618 after 6 days by resazurin-based assay. It is filed as functional. The conditions noted are these: H37Rv ATCC 25618, 144 h. In general terms: Resazurin is reduced to fluorescent resorufin, in cell work by metabolically active cells.
Series [5] can be described thus: Cardiotoxicity in New Zealand white perfused rabbit heart left ventricular wedge assessed as prolongation of QRS interval time at 30 uM by electrophysiology assay relative to control. It is filed as toxicity, tissue-based, Oryctolagus cuniculus, Heart left ventricle.
Series [6] in a line: Intrinsic clearance in mouse liver microsomes at 0.5 uM preincubated with NADPH and measured up to 30 mins by LC-MS/MS analysis. It is filed as ADME, microsome. A general note: Microsomes from liver hold many membrane-bound enzymes, among them those of drug oxidation.
Series [7] deals with HepG2. Description: Cytotoxicity against human HepG2 cells assessed as effect on mitochondrial membrane potential after 48 hrs by TMRM-staining based cell health assay. The note with it: HepG2, 48 h. It is filed as ADME.
Series [8] is described as follows: Intrinsic clearance in human liver microsomes at 0.5 uM preincubated with NADPH and measured up to 30 mins by LC-MS/MS analysis. The format is ADME, microsome.
Series [9] concerns HepG2. Description: cells. It is filed as ADME, cell-based. The note with it: Homo sapiens, HepG2, 48 h.
Series [10] deals with Mus musculus. Description: AUC in C57BL/6 mouse at 49.2 mg/kg, po via gavage by LC-MS/MS analysis. It is filed as ADME, organism-based. The conditions noted are these: in vivo.
In series [11] the test system is Mus musculus. Description: Oral bioavailability in C57BL/6 mouse at 49.2 mg/kg via gavage by LC-MS/MS analysis. It is filed as ADME, organism-based. The note with it: in vivo.
Series [12] is described as follows: Cmax in C57BL/6 mouse at 49.2 mg/kg, po via gavage by LC-MS/MS analysis. The format is ADME, organism-based. Further details: dose 49.2 mg/kg, route oral. The conditions noted are these: in vivo.
The nature of series [13]: Half life in C57BL/6 mouse at 4 mg/kg, iv by LC-MS/MS analysis. It is filed as ADME, organism-based. The note with it: in vivo. In short, it runs like this:
(§1)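 Female C57BL/6 mice (18−20 g), single intravenous dose in 5% DMSO/20% Encapsin. Tail-vein whole blood (25 μL) was taken from each mouse (n = 5) at 5, 15 and 30 min and 1, 2, 4 and 8 h postdose, and compound concentration was measured in peripheral whole blood.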

Series [14] can be described thus: Volume of distribution at steady state in C57BL/6 mouse at 4 mg/kg, iv by LC-MS/MS analysis. The conditions noted are these: in vivo, read-out: Vdss. The format is ADME, organism-based. In short, it runs like this:
as §1

Series [15] is described as follows: Cytotoxicity against human HepG2 cells after 48 hrs by cellTiter-Glo assay. The format is cell-based. The note with it: read-out: TC50. (In ATP-based viability assays light output follows the ATP content of the culture.)
The test system of series [16] is Mycobacterium tuberculosis. The experiment in a line: Antimycobacterial activity against Mycobacterium tuberculosis clinical isolates after 6 days by resazurin-based assay. The format is functional. The conditions noted are these: 144 h.
A further series can be described thus: physchem. The conditions noted are these: buffer, pH 7.4.
Series [17] deals with Mycobacterium tuberculosis. Description: Antimycobacterial activity against Mycobacterium tuberculosis H37Rv ATCC 25618 assessed as reduction in cell viability after 7 days by bacTiter-Glo assay. The format is functional. The note with it: H37Rv ATCC 25618, 168 h.

In the case of `CC(C)(C)c1ccc(CN2CCC3(CCCCO3)CC2)cc1`, the Activity in series [1] was 12.2%; in series [2], 44.4%; in series [3], 10 µM; in [5], 25.4%. For the same compound, in series [4], the MIC90 came out at 0.21 µM (≈ 0.0633 µg/mL). The CLH in series [6] was 18.1 mL/min/g; in series [8], 3.2 mL/min/g. Also, the IC50 in the series on HepG2 [7] was 135 µM; in the series on HepG2 [9] it was 129 µM.
`c1cc2c(s1)CCOC21CCN(Cc2ccc3c(c2)OCCO3)CC1`: the exposure (AUC) with Mus musculus [10] turned out to be 1780 ng·h/mL. The compound further registered a F with Mus musculus [11] of 14.6%. Moreover, the Cmax in series [12] was found to be 470 ng/mL. Also, the MIC90 in series [4] is 0.3 µM (≈ 0.107 µg/mL); in [16] it was 0.6 µM (≈ 0.214 µg/mL). Also, in [13], the half-life was 42 min. The Vd in series [14] stood at 7.4 L/kg. Further, the CC50 at 48 h in series [15] was determined as 36 µM. The CLH in series [6] is greater than 30 mL/min/g; in series [8] it was 25 mL/min/g. This compound also showed a solubility (kinetic) at 1 h in “physchem” of 266 µM (≈ 95.1 µg/mL). Also, the MIC80 in series [17] amounted to 0.25 µM (≈ 0.0894 µg/mL).
